“Also recorded” adds a separate entry of the source.
Assays:
[1] = cited from earlier work
FGAR = test: Tumor target engagement: tumor FGAR; assay type: in vivo, C57BL/6/CES1-/- mice; conditions: EL4 tumor, 1 hour after s.c. dose (DRP-104 2.6 mg/kg, DON 0.3 mg/kg)
[2] = 31 of 47 patients who received 2 weeks or more of DON therapy; cited from earlier work
GLS-1 = molecular target: T1, GLS-1 (Mus musculus, UniProt D3Z7P3); test: Tumor target engagement: tumor GLS-1 activity; assay type: in vivo, C57BL/6/CES1-/- mice; conditions: EL4 tumor, 1 hour after s.c. dose
T1 sequence (D3Z7P3 55-674): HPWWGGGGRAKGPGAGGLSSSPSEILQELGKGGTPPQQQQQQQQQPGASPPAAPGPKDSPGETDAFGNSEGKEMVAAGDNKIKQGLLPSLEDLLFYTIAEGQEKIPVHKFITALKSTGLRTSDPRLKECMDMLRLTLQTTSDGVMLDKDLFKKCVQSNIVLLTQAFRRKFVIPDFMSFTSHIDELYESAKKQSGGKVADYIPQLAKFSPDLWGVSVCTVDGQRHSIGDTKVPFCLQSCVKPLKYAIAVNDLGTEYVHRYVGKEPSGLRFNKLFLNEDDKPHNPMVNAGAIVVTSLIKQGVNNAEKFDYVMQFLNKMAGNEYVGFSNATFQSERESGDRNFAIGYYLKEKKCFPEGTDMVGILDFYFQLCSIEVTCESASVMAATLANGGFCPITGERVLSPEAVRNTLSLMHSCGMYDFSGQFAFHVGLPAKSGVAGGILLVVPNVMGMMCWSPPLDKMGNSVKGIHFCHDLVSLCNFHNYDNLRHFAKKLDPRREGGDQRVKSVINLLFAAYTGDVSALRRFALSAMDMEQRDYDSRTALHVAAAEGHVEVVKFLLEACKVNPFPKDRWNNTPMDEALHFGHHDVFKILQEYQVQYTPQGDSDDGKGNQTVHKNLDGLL
How it was run: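 Test compound was dosed s.c. to EL4 tumor-bearing CES1−/− mice, and tumors were harvested 1 h post-dose. Tumor GLS-1 activity was quantified with a radiolabel-based enzymatic assay.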

[3] = Tolerability, intravenous cohort; assay type: in vivo, C57BL/6/CES1-/- mice
How it was run: (§1)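 EL4 cells (0.3 × 10^6) were given s.c. in the right flank. At a mean tumour volume of about 400 mm3, mice were randomised (n = 8) to vehicle, parent drug 1 mg/kg or test compound 1 mg/kg DON equivalent, i.v., 5 days/week for 2 weeks. Tumour volume (calipers, […]), body weight and mortality were tracked; euthanasia followed IACUC tumour-volume or weight-loss guidelines.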

[4] = molecular target: T2, glutaminase enzyme (GLS-1) (Homo sapiens, UniProt O94925); test: GLS-1 inhibition, [3H]-glutamine radiolabel enzymatic assay; assay type: biochemical
T2 sequence (O94925 55-669): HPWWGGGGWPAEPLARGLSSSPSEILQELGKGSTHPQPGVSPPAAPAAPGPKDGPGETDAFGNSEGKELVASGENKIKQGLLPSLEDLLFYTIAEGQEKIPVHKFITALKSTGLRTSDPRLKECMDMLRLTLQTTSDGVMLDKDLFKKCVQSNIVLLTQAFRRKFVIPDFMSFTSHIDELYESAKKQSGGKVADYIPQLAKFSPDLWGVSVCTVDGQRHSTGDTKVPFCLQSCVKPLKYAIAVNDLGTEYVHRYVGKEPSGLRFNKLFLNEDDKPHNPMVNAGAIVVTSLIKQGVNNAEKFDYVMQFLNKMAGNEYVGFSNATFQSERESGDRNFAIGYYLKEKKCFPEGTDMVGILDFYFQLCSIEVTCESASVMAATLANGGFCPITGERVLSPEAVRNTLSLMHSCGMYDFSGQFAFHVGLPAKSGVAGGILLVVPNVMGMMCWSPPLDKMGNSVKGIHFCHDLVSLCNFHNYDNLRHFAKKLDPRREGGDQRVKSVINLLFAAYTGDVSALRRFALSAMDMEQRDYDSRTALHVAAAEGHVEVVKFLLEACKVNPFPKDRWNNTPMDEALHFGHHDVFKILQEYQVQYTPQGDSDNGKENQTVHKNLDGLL

EL4 tumors [5] = test: Antitumor efficacy, intravenous cohort, EL4 tumors; assay type: in vivo, C57BL/6/CES1-/- mice; conditions: 1 mg/kg DON eq. intravenously, 5 days per week for 2 weeks
How it was run: as §1

[6] = GI histopathology and scoring; assay type: in vivo, C57BL/6/CES1-/- mice; conditions: for GI histology (in words): 1 mg/kg DON eq. IV, end of treatment
P493B lymphoma cells = test: P493B lymphoma cell viability assay; assay type: cell-based; conditions: 72 h
Complete blood count = assay type: in vivo, C57BL/6/CES1-/- mice; conditions: Avg of 3 animals, 1 mg/kg (eq.) iv, normal range 1.06-56.08
How it was run: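 In the EL4 i.v. cohort (vehicle, parent drug or test compound at 1 mg/kg DON equivalent, 5 days/week for 2 weeks), mice remaining at the end of treatment were sacrificed and blood was collected for a complete blood count.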

EL4 tumors [7] = test: Antitumor efficacy, subcutaneous dosing cohort, EL4 tumors; assay type: in vivo, C57BL/6/CES1-/- mice; conditions: 0.1, 0.3 and 1 mg/kg DON eq. subcutaneously, 5 days per week
How it was run: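 EL4 mouse lymphoma cells (0.3 × 10^6) were injected s.c. into the right flank of male and female C57BL/6/CES1−/− mice aged 6–8 weeks (25–30 g). Test compound was given s.c. at 0.1, 0.3 or 1 mg/kg DON equivalent, 5 days/week. Tumor length and width were measured by caliper, with volume = […]. Body weight and GI histology were tracked in parallel.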

[8] = Plasma stability, human plasma; assay type: in vitro ADME; conditions: % remaining at 60 minutes, 37°C
[9] = DRP-104 stability in EL4 tumor homogenate with protease/esterase inhibitors; assay type: in vitro ADME, mouse; conditions: no inhibitor, time 1 h
MC38 tumors [10] = test: Anti-PD-1 combination study, MC38 tumors; assay type: in vivo, C57BL/6/CES1-/- mice; conditions: MC38 tumor-bearing mice, same regimens
How it was run: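 Mice (4 male, 3 female per group, n = 7) got 5 × 10^5 MC38 cells s.c. in the right flank and were randomised at about 400 mm3 (about day 10). Arms: vehicle; anti-PD-1 100 μg i.p. on days 10, 12, 14 and 16; test compound 0.8 mg/kg s.c., 5 days/week for 4 weeks; combination. Endpoint: tumour >4000 mm3, ulceration, necrosis or functional deficit.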

[11] = Metabolite identification; assay type: in vitro ADME, mouse; conditions: 60-min incubation
[12] = PK of DRP-104, DON and M1 in EL4 tumor-bearing mice; assay type: in vivo, C57BL/6/CES1-/- mice; conditions: for intact DRP-104 concentration: BLQ = below the limit of quantitation
MC38 tumors [13] = test: CD8 depletion study, MC38 tumors; assay type: in vivo, C57BL/6/CES1-/- mice; conditions: MC38, CD8+ T cell-depleting antibodies versus isotype
How it was run: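 MC38-bearing CES1−/− mice received anti-mouse CD8β (clone 53-5.8) or rat IgG1 isotype (clone HRPN), 5 mg/kg, the day before implantation, the day after and weekly thereafter; depletion was checked by flow cytometry. Test compound was given at 0.3 mg/kg DON equivalent s.c., 5 days/week, and individual tumour growth was followed.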

[14] = Intestinal S9 fraction stability and DON release; assay type: in vitro ADME; conditions: human
How it was run: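 Test compound at 10 μM was incubated with intestinal S9 fraction (final protein 1 mg/ml) at 37°C on an orbital shaker for 1 h, in triplicate. Reactions were quenched with three volumes of acetonitrile containing internal standard.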

[15] = Tolerability, subcutaneous dosing cohort; assay type: in vivo, C57BL/6/CES1-/- mice; conditions: 0.1, 0.3 and 1 mg/kg DON eq. subcutaneously
How it was run: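 EL4 tumour-bearing CES1−/− mice (0.3 × 10^6 cells s.c., right flank) received test compound at 0.1, 0.3 or 1 mg/kg DON equivalent s.c., 5 days/week. Tumour volume and body weight were recorded during dosing, with GI histology assessed alongside.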

EL4 tumors [16] = test: 13C5-glutamine flux analysis in EL4 tumors; assay type: in vivo, CES1-/- mice; conditions: 0.3 mg/kg DON eq. s.c., vehicle 19.99%
[17] = Body weight in MC38 anti-PD-1 combination study; assay type: in vivo, C57BL/6/CES1-/- mice; conditions: MC38 tumor-bearing mice, throughout the experiment
[18] = Plasma stability, WT mouse plasma; assay type: in vitro ADME, WT C57BL/6 mouse; conditions: C57BL/6, mouse
recombinant CES1 enzyme = molecular target: T3, recombinant CES1 enzyme (Homo sapiens, UniProt P23141); test: Recombinant CES1 enzyme stability; assay type: in vitro ADME; conditions: 20 μM, enzyme 10 μg/ml, up to 3 hours
T3 sequence (P23141 18-567): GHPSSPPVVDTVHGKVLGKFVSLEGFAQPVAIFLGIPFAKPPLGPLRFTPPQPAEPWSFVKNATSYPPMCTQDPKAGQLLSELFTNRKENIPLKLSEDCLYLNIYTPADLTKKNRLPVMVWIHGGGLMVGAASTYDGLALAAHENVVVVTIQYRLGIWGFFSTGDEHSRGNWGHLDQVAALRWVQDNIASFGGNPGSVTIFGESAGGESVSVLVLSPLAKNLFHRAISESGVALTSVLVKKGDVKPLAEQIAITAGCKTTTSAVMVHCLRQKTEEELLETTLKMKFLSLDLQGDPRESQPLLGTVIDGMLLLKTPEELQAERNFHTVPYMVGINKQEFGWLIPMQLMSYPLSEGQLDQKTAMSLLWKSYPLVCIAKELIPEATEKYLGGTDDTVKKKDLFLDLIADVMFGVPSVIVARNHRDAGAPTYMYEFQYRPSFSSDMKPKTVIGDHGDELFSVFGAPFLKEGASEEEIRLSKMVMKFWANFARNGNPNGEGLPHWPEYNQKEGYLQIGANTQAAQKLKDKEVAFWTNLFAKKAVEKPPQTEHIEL

[19] = GI tissue homogenate stability and DON release; assay type: in vitro ADME, C57BL/6/CES1-/- mouse; conditions: C57BL/6/CES1-/-, mouse, GI tissue (jejunum) homogenate, pH 7.4

COc1ccc(/C=C\c2cc(OC)c(OC)c(OC)c2)cc1OP(=O)(O)O [CA4P, combretastatin A4 phosphate]
tumor versus plasma delivery (in words) [1]: two- to threefold

[N-]=[N+]=CC(=O)CC[C@H](N)C(=O)O [DON, 6-Diazo-5-oxo-L-norleucine, reference compound]
tumor FGAR increase versus vehicle (FGAR): > 80 fold
patients with stable disease or regression [2]: 66%
tumor GLS-1 activity versus vehicle (in words) (GLS-1): significant inhibition of tumor GLS-1 activity
body weight reduction ([3]; 1 mg/kg intravenously, 5 days per week for 2 weeks): 20 to 30%
mice that required euthanasia based on IACUC weight loss guidelines ([3]; 1 mg/kg intravenously, 5 days/week for 2 weeks): 63%
IC50 [4]: 10 ± 0.3 µM
tumor response (in words) (EL4 tumors [5]): complete regression of the tumor
GI histology (in words) [6]: severe GI toxicity
EC50 (P493B lymphoma cells): 4 ± 0.6 µM
WBC (Complete blood count): 0.93 ± 0.18 K/uL

CC(=O)N[C@@H](Cc1c[nH]c2ccccc12)C(=O)N[C@@H](CCC(=O)C=[N+]=[N-])C(=O)OC(C)C [DRP-104, isopropyl(S)-2-((S)-2-acetamido-3-(1H-indol-3-yl)-propanamido)-6-diazo-5-oxo-hexanoate]
tumor FGAR increase versus vehicle (FGAR): > 80 fold
tumor growth (in words) (EL4 tumors [7]): dose-dependent inhibition of tumor growth; also recorded: complete tumor regression at the higher two doses
remaining at 1 h, 20 μM [8]: > 90%
% DRP-104 remaining [9]: 0%
tumor GLS-1 activity versus vehicle (in words) (GLS-1): significant inhibition of tumor GLS-1 activity
deaths (in words) ([3]; 1 mg/kg DON eq. intravenously): no deaths were observed
body weight (in words) ([3]; 1 mg/kg DON eq. intravenously, 5 days per week for 2 weeks): maintained their body weight
inhibition of GLS-1 (in words) ([4]; intact compound): inactive
survival (in words) (MC38 tumors [10]): enhanced survival compared to vehicle
metabolites found (MET-ID) ([11]; GI tissue homogenate): only the M1 metabolite
metabolites found (MET-ID) ([11]; tumor homogenate): both DON and M1 metabolite
intact DRP-104 concentration ([12]; GI tissue): no DRP-104 was observed
AUC0-t ([12]; plasma, after DRP-104 2.6 mg/kg s.c., 2.6 mg/kg): 0.65 nmol hour/ml or nmol hour/g
intact DRP-104 concentration ([12]; tumor): no DRP-104 was observed
tumor response (in words) (EL4 tumors [5]): complete regression of the tumor
GI histology (in words) [6]: improvement in all these parameters
GI morphology (in words) ([6]; 1 mg/kg DON eq. subcutaneously): mild lymphocytic infiltration
GI morphology (in words) ([6]; 0.1 and 0.3 mg/kg DON eq. subcutaneously): normal
dependence of efficacy on CD8+ T cells (in words) (MC38 tumors [13]): completely dependent
remaining at 1 h, 10 μM [14]: 0%
overt toxicity (in words) [15]: No overt signs of toxicity
M+5 isotopologue share of the total glutamate pool (EL4 tumors [16]): 14.66%
EC50 (P493B lymphoma cells): 10 ± 1.9 µM
effect on body weight (in words) [17]: no substantial effect on body weight
remaining at 1 h, 20 μM [18]: 0%
metabolism by recombinant CES1 (in words) (recombinant CES1 enzyme): CES1 was capable of metabolizing DRP-104 to M1 metabolite
remaining at 1 h, 20 μM [19]: 0%

CCCCCOC(=O)Nc1nc(=O)n([C@@H]2O[C@H](C)[C@@H](O)[C@H]2O)cc1F [capecitabine]
average 5-fluorouracil concentration in tumor versus adjacent healthy tissue [1]: 3.2 fold

— paper PMC9668306 (Science Advances, 2022)
